Consider five molecules from paper PMC4804196 (Journal of biomolecular screening, 2012).

The target in experiment [1] is T1, human RXFP1 (Homo sapiens, UniProt Q9HBX9).
T1 sequence (Q9HBX9 1-757): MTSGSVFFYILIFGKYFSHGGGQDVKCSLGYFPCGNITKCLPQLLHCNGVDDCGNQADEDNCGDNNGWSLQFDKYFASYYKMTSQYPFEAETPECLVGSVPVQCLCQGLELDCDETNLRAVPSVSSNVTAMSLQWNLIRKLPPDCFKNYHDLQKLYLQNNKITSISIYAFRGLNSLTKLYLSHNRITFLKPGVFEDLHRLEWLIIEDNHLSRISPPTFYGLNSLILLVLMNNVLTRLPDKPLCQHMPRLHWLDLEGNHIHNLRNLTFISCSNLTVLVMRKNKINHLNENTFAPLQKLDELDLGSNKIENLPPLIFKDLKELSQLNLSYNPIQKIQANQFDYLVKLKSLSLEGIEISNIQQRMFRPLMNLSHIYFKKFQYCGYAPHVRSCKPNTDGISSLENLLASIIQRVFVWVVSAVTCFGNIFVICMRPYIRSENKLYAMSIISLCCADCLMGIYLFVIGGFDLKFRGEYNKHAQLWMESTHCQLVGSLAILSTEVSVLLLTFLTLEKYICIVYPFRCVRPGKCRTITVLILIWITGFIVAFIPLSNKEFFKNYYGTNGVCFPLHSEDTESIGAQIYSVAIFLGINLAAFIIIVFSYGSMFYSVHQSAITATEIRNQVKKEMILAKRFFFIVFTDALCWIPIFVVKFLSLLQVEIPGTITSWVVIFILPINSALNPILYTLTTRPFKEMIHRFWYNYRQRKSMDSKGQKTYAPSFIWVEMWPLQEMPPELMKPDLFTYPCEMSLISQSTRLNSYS
Nature of the experiment: ELISA cAMP assay. Type of experiment: cell-based. Conditions: 96-well; for efficacy: normalized to 57.5 μM forskolin as 100%. The gist of the method:
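HEK293T cells stably expressing human RXFP1 were grown in DMEM with 10% FBS, penicillin/streptomycin and 500 μg/mL geneticin. They were seeded at 16,000 cells/well and left overnight at 37 °C, 5% CO₂. PDE inhibitor Ro 20-1724 (417 μM addition solution in PBS+) was added, then test compound in DMSO, for 30 min at 37 °C. Cells were lysed and cAMP was quantified by ELISA. EC50 came from nonlinear regression of dose-response curves.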
On the technique in general: In an ELISA, binding on a coated surface is turned into a signal by an enzyme label.

Experiment [2] addresses T1, human RXFP1. Nature of the experiment: HTRF cAMP assay in HEK293-RXFP1 cells. The format is cell-based. For orientation: TR-FRET usually uses a lanthanide donor and a delayed reading to cut background.
Experiment [3] has as its target human relaxin family receptor 1 (RXFP1) (human) (UniProt Q9HBX9).
The target in experiment [4] is T2, vasopressin 1b receptor (V1b) (Homo sapiens, UniProt P47901).
T2 sequence (P47901 1-424): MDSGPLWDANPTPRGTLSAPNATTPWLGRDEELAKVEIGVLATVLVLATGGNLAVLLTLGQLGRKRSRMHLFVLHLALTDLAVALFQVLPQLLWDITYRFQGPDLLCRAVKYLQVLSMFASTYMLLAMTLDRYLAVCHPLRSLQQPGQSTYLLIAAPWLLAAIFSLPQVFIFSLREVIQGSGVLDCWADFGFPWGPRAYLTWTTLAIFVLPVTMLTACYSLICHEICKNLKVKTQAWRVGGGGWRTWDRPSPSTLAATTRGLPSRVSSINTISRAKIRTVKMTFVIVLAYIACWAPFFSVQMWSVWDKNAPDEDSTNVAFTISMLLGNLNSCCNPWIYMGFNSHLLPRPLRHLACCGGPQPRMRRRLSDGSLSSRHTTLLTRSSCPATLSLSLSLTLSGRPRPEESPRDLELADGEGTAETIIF
Description: HTRF cAMP counter screen in HEK293-V1b cells. Type of experiment: cell-based.

The target in experiment [5] is human relaxin family receptor 2 (RXFP2) (Homo sapiens, UniProt Q8WXD0). Description: HTRF cAMP selectivity assay in HEK293-RXFP2 cells. Type of experiment: cell-based. Conditions: HEK293-RXFP1 vs HEK293-RXFP2.
human relaxin family receptor 2 (RXFP2), sequence (Q8WXD0 whole entry): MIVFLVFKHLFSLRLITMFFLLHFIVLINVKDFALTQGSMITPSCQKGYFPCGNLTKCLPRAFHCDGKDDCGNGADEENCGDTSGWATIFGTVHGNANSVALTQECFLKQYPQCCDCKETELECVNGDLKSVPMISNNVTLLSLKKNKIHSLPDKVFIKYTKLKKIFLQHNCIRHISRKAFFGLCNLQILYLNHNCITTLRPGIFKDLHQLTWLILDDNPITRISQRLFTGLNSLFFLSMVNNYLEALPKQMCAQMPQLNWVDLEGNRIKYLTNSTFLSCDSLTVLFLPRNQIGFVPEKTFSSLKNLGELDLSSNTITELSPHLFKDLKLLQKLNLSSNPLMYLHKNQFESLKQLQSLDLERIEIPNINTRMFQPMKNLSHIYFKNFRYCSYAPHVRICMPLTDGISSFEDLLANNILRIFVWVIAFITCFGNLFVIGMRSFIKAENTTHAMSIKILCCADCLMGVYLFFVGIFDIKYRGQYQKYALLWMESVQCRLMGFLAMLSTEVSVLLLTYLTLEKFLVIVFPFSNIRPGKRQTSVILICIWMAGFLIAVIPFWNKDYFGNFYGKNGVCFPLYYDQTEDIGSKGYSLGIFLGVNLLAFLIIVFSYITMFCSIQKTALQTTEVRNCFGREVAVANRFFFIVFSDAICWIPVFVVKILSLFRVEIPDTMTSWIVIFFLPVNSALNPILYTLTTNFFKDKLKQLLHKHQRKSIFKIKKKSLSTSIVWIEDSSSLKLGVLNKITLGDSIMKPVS

Porcine relaxin (ligand), sequence (P01348 25-182): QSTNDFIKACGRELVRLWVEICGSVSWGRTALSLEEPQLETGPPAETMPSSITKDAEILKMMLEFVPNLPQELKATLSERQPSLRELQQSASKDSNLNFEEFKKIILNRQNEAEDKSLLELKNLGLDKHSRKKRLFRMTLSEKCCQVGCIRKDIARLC

For `O=C(Nc1ccccc1C(=O)Nc1ccccc1C(=O)NCc1ccco1)c1ccco1` [MLS000088899], on human RXFP1 [1], a half-maximal effect (EC50) was put at 2.9 µM and the efficacy turned out to be 80%.
For `O=C(Nc1cccc(C(F)(F)F)c1)c1ccccc1NC(=O)C1CCCCC1` [MLS000579461], on human RXFP1 [1], a half-maximal response (EC50) required 6.2 µM and the efficacy is on record as 60%.
Turning to `C=C[C@@]1(C)CC(=O)[C@]2(O)[C@@]3(C)[C@@H](O)CCC(C)(C)[C@@H]3[C@H](O)[C@H](OC(C)=O)[C@@]2(C)O1` [forskolin, reference compound], the EC50 amounted to 164 nM at human RXFP1 [2] (EC50 (cAMP response), HEK293-RXFP1 cells, 384-well format) and 193 nM at human RXFP1 [2] (EC50 (cAMP response), HEK293-RXFP1 cells, 1,536-well format).
Porcine relaxin (ligand) returned an EC50 of cAMP production (HTRF cAMP assay) in HEK293-RXFP1 cells, 384-well format in experiment [3] of 203 pM.
As to relaxin, in experiment [4], the “activity in HEK293-V1b counter screen” value was “no activity”. The concentration for a half-maximal effect (EC50) on human RXFP1 [2] (read-out: EC50 (cAMP response), HEK293-RXFP1 cells, 384-well format) was 0.203 nM; at human RXFP1 [2] (read-out: EC50 (cAMP response), HEK293-RXFP1 cells, 1,536-well format) it was 0.494 nM. Also, the “selectivity towards RXFP1 over RXFP2” value in experiment [5] is more than 30 fold.

As usually defined, the EC50 is the concentration giving half of the maximal effect.
